Measurements pooled from the literature.

| SMILES | system | conditions | clearance |
| --- | --- | --- | --- |
| CC[C@H](C)[C@@H]1NC(=O)[C@@](C)(NC(=O)[C@H](CCCNC(=N)N)NC(=O)[C@H](CC(C)C)NC(=O)[C@@H](NC(=O)[C@H](CCC(N)=O)NC(=O)[C@H](CC(C)C)NC(C)=O)[C@@H](C)O)CCCC=CCCC[C@@](C)(C(=O)N[C@@H](CC(C)C)C(=O)N[C@@H](Cc2ccc3ccccc3c2)C(N)=O)NC(=O)[C@H](CCCNC(=N)N)NC(=O)[C@H](CCC(N)=O)NC1=O | male BALB/c mouse, plasma | intravenous, 10 mg/kg | 0.713 mL/min/kg |
| CNCCN(C)c1cc(C#N)cc(CCc2cc(C)cc(N)n2)c1 | male BALB/c mouse, brain | intravenous, 2 mg/kg | 21 mL/min/kg |
| Cc1noc(C)c1-c1ccc2nc(-c3cnn(CC(C)(C)O)c3)nc(N3CCNC[C@@H]3c3ccccc3)c2c1 | CD-1 mouse, plasma | intravenous, 2 mg/kg | 272 mL/min/kg |
| CC(C)(Oc1cccc(N2CCC[C@@H](C(=O)N(Cc3ccc(-c4cn[nH]c4)cc3)C3CC3)C2)c1)C(=O)N1CCNCC1.Cl | male C57BL/6 mouse, plasma | intravenous, 1 mg/kg | 44.2 mL/min/kg |
| CC(C)N1Cc2cc(C(F)(F)F)ncc2C2=CN=C(NCc3c(F)ccc4c3CCO4)N3C=NC(C1=O)C23 (centres unmarked) | male CD-1 mouse, plasma | intravenous, 2 mg/kg | 1.71 mL/min/kg |
| CCc1cc(C(=O)NC)c2nccc(N3CCc4c(cc(Cn5ccnc5)cc4-c4cn(C)nc4C(F)(F)F)C3=O)c2c1 | male CD-1 mouse, plasma | intravenous, 3 mg/kg | 12 mL/min/kg |
| CCO[C@H]1CCN(Cc2c(OC)cc(C)c3[nH]ccc23)[C@H](c2ccc(C(=O)O)cc2)C1 | C57BL/6 mouse, plasma | intravenous, 1 mg/kg | 16 mL/min/kg |
| O=C(CS(=O)(=O)O)Nc1ccc(N2CCOCC2)c(Br)c1 | CD-1 mouse, blood | intravenous, 2 mg/kg | 62 mL/min/kg |
| COc1ccc2cc(CCC[18F])ccc2c1 | male BALB/c mouse, plasma | intravenous | 0.25 mL/min |
| OC[C@H]1O[C@@H](c2ccc(Cl)c(Cc3ccc(O[C@H]4CCOC4)cc3)c2)[C@H](O)[C@@H](O)[C@@H]1O | CD-1 mouse, plasma | intravenous, 5 mg/kg | 51.6 mL/min/kg |
| Cc1c(Br)cc(NC(=O)CS(=O)(=O)O)cc1Br | CD-1 mouse, blood | intravenous, 2 mg/kg | 21.8 mL/min/kg |
| COc1nc(-c2cc(C)c(N[C@@H](C)c3c(F)cc(F)cc3F)nn2)ccc1-n1cnc(C)c1 | male CD-1 mouse, plasma | intravenous, 1 mg/kg, single dose | 6.33 mL/min/kg |
| CNC(=O)c1cc(OC)cc2c(N3CCc4c(cc(Cn5ccnc5)cc4-c4cn(C)nc4C(F)(F)F)C3=O)ccnc12 | male CD-1 mouse, plasma | intravenous, 3 mg/kg | 15 mL/min/kg |
| CC(C)(C)c1ccc(O)c(CN(Cc2cc(C(C)(C)C)ccc2O)C2CCC(NC(N)=O)CC2)c1 (centres unmarked) | male C57BL/6 mouse, plasma | intraperitoneal, 5 mg/kg, single dose | 15.7 mL/min/kg |
